We go through 15 compounds from ChEMBL document CHEMBL4842325, “Lanosterol 14α-demethylase (CYP51)/histone deacetylase (HDAC) dual inhibitors for treatment of Candida tropicalis and Cryptococcus neoformans infections” (Eur J Med Chem, 2021).

pIC50: −log10 of the molar value. In brackets after ≈: the same amount, converted by molar mass. Where only a bound is given, the exact number is not on record here.

The subject of test [1] is Candida albicans. In words: microbe, parasite or virus in culture. Particulars: 7781. In kind it is functional.
Test [2] concerns Candida albicans. Description: Antifungal activity against fluconazole-sensitive Candida albicans 10061 assessed as inhibition of fungal growth. In kind it is functional.
Test [3] has as its system Candida tropicalis. Description: microbe, parasite or virus in culture. In kind it is functional. To be noted: 5008, time 48 hrs.
In test [4] the test system is Candida albicans. In words: Antifungal activity against fluconazole-sensitive Candida albicans SC5314 assessed as inhibition of fungal growth. In kind it is functional.
Test [5] relates to Cryptococcus neoformans. In words: microbe, parasite or virus in culture. In kind it is functional. Particulars: H99, time 72 hrs.
The test system of test [6] is Candida albicans. In words: microbe, parasite or virus in culture. The class given is functional. Particulars: 4108.
Test [7] has as its system Candida albicans. In words: microbe, parasite or virus in culture. In kind it is functional. To be noted: 0304103.
Test [8] relates to Candida tropicalis. In words: microbe, parasite or virus in culture. In kind it is functional. Particulars: 3890, time 48 hrs.
In test [9] the test system is Candida albicans. In words: Antifungal activity against fluconazole-sensitive Candida albicans 9770 assessed as inhibition of fungal growth. The class given is functional.
Test [10] can be described thus: Inhibition of HDAC in Candida tropicalis 5008 using Boc-Lys(Ac)-AMC as substrate preincubated with protoplast for 12 hrs followed by incubation with substrate for 6 hrs by fluorimetric assay. In a few lines:
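Whole-cell assay on C. tropicalis 5008, 100 mg wet weight of exponential-phase cells. Cell wall removed with snailase to give protoplasts, which were dispersed in PBS. Protoplasts incubated with compound at 35 °C for 12 h. Boc-Lys(Ac)-AMC then added to a final 30 µM and incubated 37 °C for 6 h. Stop solution added, 37 °C for 2 h. Fluorescence read at Ex 360/Em 460 nm and converted to HDAC inhibition rate.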

In general, pIC50 refers to the negative decadic logarithm of the IC50, by convention in mol/L.

Take `O=C(NO)c1ccc(CCCCn2ncn(-c3ccc(CN4CCN(CC(O)(Cn5cncn5)c5ccc(F)cc5F)CC4)cc3)c2=O)cc1` (centres undefined): the MIC80 in test [1] was 16 µg/mL (≈ 23.3 µM); in test [2], > 64 µg/mL; in test [3] it was > 64 µg/mL; in test [4] it was > 64 µg/mL; in test [5], 8 µg/mL (≈ 11.6 µM); in [6], > 64 µg/mL. The MIC80 in test [7], in test [8] and in [9] was > 64 µg/mL in each case.

With `O=C(Cc1ccc(OCCCn2ncn(-c3ccc(CN4CCN(CC(O)(Cn5cncn5)c5ccc(F)cc5F)CC4)cc3)c2=O)cc1)NO` (centres undefined), the MIC80 in [1] worked out at 2 µg/mL (≈ 2.84 µM); in [2], 32 µg/mL (≈ 45.5 µM); in [3] it was 16 µg/mL (≈ 22.7 µM); in [4], 2 µg/mL (≈ 2.84 µM); in test [5], 2 µg/mL (≈ 2.84 µM); in [6], 4 µg/mL (≈ 5.68 µM). The MIC80 in test [7] turned out to be 2 µg/mL (≈ 2.84 µM); in test [8], 2 µg/mL (≈ 2.84 µM); in [9] it was 32 µg/mL (≈ 45.5 µM).

`O=C(CCCCCOc1ccc(CN2CCN(CC(O)(Cn3cncn3)c3ccc(F)cc3F)CC2)cc1)NO` (centres undefined): the MIC80 in [1] was 2 µg/mL (≈ 3.58 µM); in [2], > 64 µg/mL; in [3], 1 µg/mL (≈ 1.79 µM); in test [4] it was 1 µg/mL (≈ 1.79 µM); in [5], 8 µg/mL (≈ 14.3 µM); in [6], 16 µg/mL (≈ 28.6 µM). The MIC80 in [7] turned out to be 32 µg/mL (≈ 57.3 µM); in test [8] it was 2 µg/mL (≈ 3.58 µM); in test [9], 32 µg/mL (≈ 57.3 µM).

Turning to `O=C(Cc1ccc(OCCCCN2CCN(CC(O)(Cn3cncn3)c3ccc(F)cc3F)CC2)cc1)NO` (centres undefined), the MIC80 in [1] is > 64 µg/mL; in [2], > 64 µg/mL; in [3], > 64 µg/mL; in test [4], > 64 µg/mL; in test [5] it was 32 µg/mL (≈ 58.8 µM); in test [6], > 64 µg/mL. Moreover, the MIC80 in [7] is 32 µg/mL (≈ 58.8 µM); in [8], 32 µg/mL (≈ 58.8 µM); in [9] it was > 64 µg/mL.

Consider `O=C(CCCCCCC(=O)Nc1ccccc1)NO` [VORINOSTAT], for which the pIC50 in test [10] was 5.45.

Regarding `O=C(CCCCCCCn1ncn(-c2ccc(CN3CCN(CC(O)(Cn4cncn4)c4ccc(F)cc4F)CC3)cc2)c1=O)NO` (centres undefined), the MIC80 was 64 µg/mL (≈ 97.9 µM) in test [1]; > 64 µg/mL in test [3]; > 64 µg/mL in test [4]; 32 µg/mL (≈ 48.9 µM) in [5]; 64 µg/mL (≈ 97.9 µM) in test [7]; > 64 µg/mL in test [8]. The MIC80 in test [9] is > 64 µg/mL.

Turning to `O=C(CCCCCCn1ncn(-c2ccc(CN3CCN(CC(O)(Cn4cncn4)c4ccc(F)cc4F)CC3)cc2)c1=O)NO` (centres undefined), the MIC80 in test [1] was 32 µg/mL (≈ 50 µM); in [3], > 64 µg/mL; in [4], > 64 µg/mL; in test [5], 64 µg/mL (≈ 100 µM); in test [7], > 64 µg/mL; in test [8], > 64 µg/mL. Besides, in [9], the MIC80 is > 64 µg/mL.

Consider `O=C(Cc1ccc(OCCCOc2ccc(CN3CCN(CC(O)(Cn4cncn4)c4ccc(F)cc4F)CC3)cc2)cc1)NO` (centres undefined), for which the MIC80 in test [1] was 4 µg/mL (≈ 6.28 µM); in [2], > 64 µg/mL; in [3] it was 32 µg/mL (≈ 50.3 µM); in test [4] it was 4 µg/mL (≈ 6.28 µM); in test [5] it was 4 µg/mL (≈ 6.28 µM); in [6], 32 µg/mL (≈ 50.3 µM). Further, the MIC80 in test [7] is 32 µg/mL (≈ 50.3 µM); in test [8] it was 2 µg/mL (≈ 3.14 µM); in test [9], > 64 µg/mL.

Consider `O=C(Cc1ccc(OCCCCCCN2CCN(CC(O)(Cn3cncn3)c3ccc(F)cc3F)CC2)cc1)NO` (centres undefined), for which the MIC80 in [1] worked out at 4 µg/mL (≈ 6.98 µM); in [2], 16 µg/mL (≈ 27.9 µM); in test [3], 4 µg/mL (≈ 6.98 µM); in test [4], 16 µg/mL (≈ 27.9 µM); in test [5], 16 µg/mL (≈ 27.9 µM); in test [6] it was 16 µg/mL (≈ 27.9 µM). For the same compound, the MIC80 worked out at 16 µg/mL (≈ 27.9 µM) in test [7], 2 µg/mL (≈ 3.49 µM) in test [8] and 16 µg/mL (≈ 27.9 µM) in [9].

Take `O=C(CCCOc1ccc(CN2CCN(CC(O)(Cn3cncn3)c3ccc(F)cc3F)CC2)cc1)NO` (centres undefined): the MIC80 in test [1] stood at 8 µg/mL (≈ 15.1 µM); in [2] it was 32 µg/mL (≈ 60.3 µM); in test [3], 4 µg/mL (≈ 7.54 µM); in test [4], 4 µg/mL (≈ 7.54 µM); in [5], 8 µg/mL (≈ 15.1 µM); in test [6], 16 µg/mL (≈ 30.2 µM). The figures for the MIC80 in test [7], in [8] and in test [9] were 8 µg/mL (≈ 15.1 µM), 4 µg/mL (≈ 7.54 µM) and > 64 µg/mL, respectively.

With `O=C(CCCCCCOc1ccc(CN2CCN(CC(O)(Cn3cncn3)c3ccc(F)cc3F)CC2)cc1)NO` (centres undefined), the MIC80 in [1] came to 1 µg/mL (≈ 1.75 µM); in [2] it was 32 µg/mL (≈ 55.9 µM); in test [3], 0.5 µg/mL (≈ 0.873 µM); in test [4] it was 1 µg/mL (≈ 1.75 µM); in test [5], 0.5 µg/mL (≈ 0.873 µM); in [6], 8 µg/mL (≈ 14 µM). In addition, the results for the MIC80 in test [7], in test [8] and in test [9] were 16 µg/mL (≈ 27.9 µM), 2 µg/mL (≈ 3.49 µM) and 32 µg/mL (≈ 55.9 µM), respectively.

Turning to `O=C(Cc1ccc(OCCCCCN2CCN(CC(O)(Cn3cncn3)c3ccc(F)cc3F)CC2)cc1)NO` (centres undefined), the MIC80 in test [1] was > 64 µg/mL; in test [2], > 64 µg/mL; in test [3], > 64 µg/mL; in [4], 32 µg/mL (≈ 57.3 µM); in test [5], 32 µg/mL (≈ 57.3 µM); in [6], > 64 µg/mL. Moreover, the MIC80 in [7] was > 64 µg/mL; in test [8] it was 4 µg/mL (≈ 7.16 µM); in [9] it was > 64 µg/mL.

Take `C[C@@H](c1ncncc1F)[C@](O)(Cn1cncn1)c1ccc(F)cc1F` [VORICONAZOLE]: the MIC80 was > 64 µg/mL in test [1]; > 64 µg/mL in [3]; < 0.125 µg/mL in test [4]; 0.0625 µg/mL (≈ 0.179 µM) in test [5]; > 64 µg/mL in test [6]; > 64 µg/mL in test [7]. Moreover, in test [8], the MIC80 was > 64 µg/mL.

For the compound `CCC(C)n1ncn(-c2ccc(N3CCN(c4ccc(OCC5COC(Cn6cncn6)(c6ccc(Cl)cc6Cl)O5)cc4)CC3)cc2)c1=O` (centres undefined) [ITRACONAZOLE], the MIC80 was > 64 µg/mL in test [1]; > 64 µg/mL in test [3]; 0.5 µg/mL (≈ 0.709 µM) in test [4]; 0.125 µg/mL (≈ 0.177 µM) in test [5]; > 64 µg/mL in test [6]; > 64 µg/mL in test [7]. Moreover, in [8], the MIC80 was > 64 µg/mL.

Turning to `O=C(CCCCOc1ccc(CN2CCN(CC(O)(Cn3cncn3)c3ccc(F)cc3F)CC2)cc1)NO` (centres undefined), the MIC80 in test [1] is 4 µg/mL (≈ 7.34 µM); in test [2], > 64 µg/mL; in test [3], 4 µg/mL (≈ 7.34 µM); in [4] it was 1 µg/mL (≈ 1.84 µM); in [5], 8 µg/mL (≈ 14.7 µM); in test [6], 32 µg/mL (≈ 58.8 µM). In addition, the results for the MIC80 in test [7], in [8] and in [9] were 8 µg/mL (≈ 14.7 µM), 2 µg/mL (≈ 3.67 µM) and > 64 µg/mL, respectively.
